# Only some compounds are listed: those with a hit (about 4.1% of all), similar ones and a draw of the others.
# KCNQ1 inh = inhibitors of human KCNQ1 potassium channel. P51787. CHO-K1 KCNQ1, FluxOR thallium flux fluorescence; stronger effect = higher value. B-score at 10 µM. hit rate 1.3% among 310,000;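 active = compounds whose thallium flux B-score, printed positive for inhibition, exceeds three library SD while starting fluorescence stays within three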;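 also: channel opened by potassium depolarization with thallium stimulus after 20 min compound exposure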
# KCNK9 inh = blocks the human KCNK9 two-pore domain potassium channel. AID 488922. B-score at 10 µM. hit rate 1.2% among 310,000. Q9NPC2. HEK293 KCNK9, FluxOR thallium flux fluorescence; stronger effect = lower value;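 active = ratio B-score over 3 SD below the library mean, with starting fluorescence within 5 SD of its mean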;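 also: negative B-score means less thallium flux so channel inhibition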
# KCNQ1 act = human KCNQ1 channel potentiation or activation; P51787; CHO-K1 KCNQ1, thallium flux FluxOR fluorescence; stronger effect = higher value; B-score at 10 µM; hit rate 0.35% among 310,000;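 active = fluorescence ratio B-score, a plate-corrected score, at least three library SD, with initial intensity B-score within 5 SD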
#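 assay system = CHO-K1 cells stably expressing KCNQ1 | medium = assay buffer, equal DMSO in all wells | timing = 37 °C overnight plating, 90-min dark dye load, 20-min compound pretreatment | measured by = kinetic FluxOR thallium fluorescence, 10-s 1-Hz baseline, 110-s post-stimulus read | measure = fluorescence change relative to baseline, converted to B score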
# KCC2 mod = modulators of human KCC2 chloride dependent transport; Q9H2X9; KCC2 cells, thallium flux FluoZin-2 fluorescence; B-score of Tl+ flux slope (higher = more flux/activation; lower = inhibition) at 10 µM; hit rate 2.2% among 190,000;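 active = thallium flux slope and its plate-corrected score both differing from the plate sample mean at a set confidence after two filtering rounds, in either direction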;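 also: slope of fluorescence scaled to starting intensity during 10 to 20 s after thallium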
# Target sequence (Q9H2X9 whole entry, looked up): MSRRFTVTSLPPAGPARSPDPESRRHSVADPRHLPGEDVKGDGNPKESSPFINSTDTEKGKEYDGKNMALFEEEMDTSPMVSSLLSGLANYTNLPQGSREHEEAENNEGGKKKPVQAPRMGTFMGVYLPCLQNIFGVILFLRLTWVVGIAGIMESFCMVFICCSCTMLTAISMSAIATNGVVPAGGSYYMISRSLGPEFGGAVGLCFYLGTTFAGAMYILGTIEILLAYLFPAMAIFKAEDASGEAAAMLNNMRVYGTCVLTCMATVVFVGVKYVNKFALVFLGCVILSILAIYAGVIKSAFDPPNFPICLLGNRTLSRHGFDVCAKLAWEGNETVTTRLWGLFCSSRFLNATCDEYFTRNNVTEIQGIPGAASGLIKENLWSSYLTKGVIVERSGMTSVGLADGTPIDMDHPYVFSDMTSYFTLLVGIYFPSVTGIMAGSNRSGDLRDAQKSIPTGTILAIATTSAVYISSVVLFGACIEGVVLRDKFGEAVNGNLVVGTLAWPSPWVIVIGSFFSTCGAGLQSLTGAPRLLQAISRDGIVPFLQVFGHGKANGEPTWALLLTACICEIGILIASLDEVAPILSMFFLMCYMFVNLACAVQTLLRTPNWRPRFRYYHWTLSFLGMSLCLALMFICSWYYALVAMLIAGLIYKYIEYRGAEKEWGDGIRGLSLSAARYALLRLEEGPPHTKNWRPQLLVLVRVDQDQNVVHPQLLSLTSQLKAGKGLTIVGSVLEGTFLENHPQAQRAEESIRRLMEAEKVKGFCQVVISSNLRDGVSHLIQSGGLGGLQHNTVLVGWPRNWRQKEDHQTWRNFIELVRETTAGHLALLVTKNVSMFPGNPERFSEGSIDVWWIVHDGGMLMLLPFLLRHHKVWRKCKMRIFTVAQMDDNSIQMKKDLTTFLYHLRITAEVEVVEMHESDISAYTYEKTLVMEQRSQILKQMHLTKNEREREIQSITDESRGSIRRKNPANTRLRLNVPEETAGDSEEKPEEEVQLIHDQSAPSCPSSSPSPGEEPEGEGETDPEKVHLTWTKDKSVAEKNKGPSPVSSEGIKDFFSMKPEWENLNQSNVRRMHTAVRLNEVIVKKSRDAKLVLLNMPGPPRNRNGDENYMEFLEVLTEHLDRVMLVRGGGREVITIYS
# hERG rescue = compounds protecting human hERG from proarrhythmic drug block | CHO-hERG, FluxOR thallium flux, dofetilide IC70 present | activation (rescue from dofetilide block), less the hit threshold, % at 10 µM | hit rate 0.51% among 310,000;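 active = activation above the mean of controls blocked by dofetilide plus 5 SD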;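 also: thallium influx through hERG after potassium depolarization seen as dye fluorescence rise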
# KCNK3 block = human KCNK3 channel inhibition, primary screen. hit rate 0.84% among 340,000. CHO-KCNK3 thallium flux, FluxOR fluorescence; stronger effect = lower value. O14649. B-score at 10 µM;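 active = B-score under library mean minus 4 SD, starting fluorescence ratio at most library mean plus 5 SD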;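 also: more negative B-score means stronger inhibition of thallium flux through KCNK3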
# KCNK9 inh conf = human KCNK9 inhibitor confirmation; shares compounds with KCNK9 inh; AID 492992; hit rate 43% among 4,900; HEK293 KCNK9 cells, FluxOR thallium flux fluorescence; inhibition, % at 10 µM;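 active = thallium signal inhibited by more than 5 SD of the compound-free buffer control wells, on both duplicate plates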;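 also: 0% = assay buffer control wells without compound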
# Kir2-1 spec = mouse Kir2.1 off-target activity of KCNK9 modulators. shares compounds with KCNK9 inh. Kir2.1 cells, FluxOR thallium flux fluorescence. inhibition, % at 10 µM. hit rate 4% among 4,900;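 active = thallium signal drop more than 5 SD beyond the mean of the no-compound control wells, seen in both duplicate plates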;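 also: signal is fluorescence rise after thallium addition divided by baseline fluorescence; plate controls were assay buffer only for no effect and full block by chlorpromazine control for full effect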
# HEK293 Tl ctr = non-induced cell nonspecific activity of KCNK9 modulators. shares compounds with KCNK9 inh. non-induced KCNK9-HEK293, FluxOR thallium flux. inhibition, % at 10 µM. hit rate 40% among 4,900;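 active = thallium signal drop beyond 5 SD of the untreated control mean, on both duplicate plates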;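 also: plate controls were buffer only IC0 wells for no effect and SID17386958 at its maximal inhibitory level for full effect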
# * = called active by the depositor; i = inactive; nt = not tested or not shown.
SMILES,KCNQ1 inh,KCNK9 inh,KCNQ1 act,KCC2 mod,hERG rescue,KCNK3 block,KCNK9 inh conf,Kir2-1 spec,HEK293 Tl ctr
COc1ccc(Br)cc1[C@H]1[C@@H]2C=CCC[C@@]2(C)C(=O)N1Cc1ccccc1,i,-14.5*,i,-0.41,-10.9,i,66.5%*,i,49.0%*
O=C(CCSc1ccccc1Cl)Nc1cccc([N+](=O)[O-])c1,i,i,i,-0.978,-14.5,i,i,i,30.0%*
O=C(C1CC(c2ccc(F)cc2)=NO1)N1CCc2ccccc2C1 (stereo not drawn),i,i,i,-0.773,-5.9,i,nt,nt,nt
CN1C(C(=O)Nc2ccc(C(=O)O)cc2)=C(O)c2ccccc2S1(=O)=O,nt,nt,nt,nt,nt,i,nt,nt,nt
O=C1ON=C(c2ccc(Cl)cc2)/C1=C/c1ccc(O)cc1,8*,i,i,-2.3,-8.8,nt,i,i,i
CCCC(C)C(=O)Nc1nc(C)c(-c2csc(Nc3cc(OC)ccc3OC)n2)s1 (stereo not drawn),i,-18*,i,1.13,-21.7,i,46.5%*,i,i
COc1ccc(-c2cc(-c3ccccc3)nc(SC(C)C(=O)O)c2C#N)cc1 (stereo not drawn),i,i,i,nt,-7.1,i,nt,nt,nt
S=C(NCCc1ccccc1)N/N=C/c1ccccc1Cl,i,i,i,2.48,-3.5,i,i,i,i
CCn1c(SC)nnc1-c1sc2cc(Cl)ccc2c1Cl,i,-11.1*,i,nt,-12.0,i,59.5%*,i,36.5%*
CCOCCCNC(=S)N1CCCN(c2nc3cc(C)c(C)cc3cc2C#N)CC1,i,i,i,-0.358,-20.9,i,i,i,i
CC1/C(=C\c2ccc(Cl)cc2)C(=O)C2CC1C2(C)C (stereo not drawn),i,i,i,-0.28,-4.5,i,i,i,i
COc1cc(C2Sc3ccccc3NC3=C2C(=O)OC3)cc(OC)c1OC (stereo not drawn),i,i,i,-0.414,-13.9,i,nt,nt,nt
CCc1ccc(OCC(=O)Nc2ccc(S(=O)(=O)N3CCOCC3)cc2)cc1,i,i,i,nt,-8.6,i,nt,nt,nt
Cc1ccc(C)c(NS(=O)(=O)c2cc(C(=O)NCc3ccccn3)ccc2C)c1,i,i,i,nt,-11.8,i,nt,nt,nt
Cc1cc(OCc2nc(N)nc(N)c2-c2ccc(Cl)c(Cl)c2)ccc1[N+](=O)[O-],nt,nt,nt,nt,nt,i,nt,nt,nt
CC[C@]12c3[nH]c4ccc(OC)cc4c3CCN1C(=O)C(CC(=O)NC(C)(C)C)C[C@@H]2C(=O)N1CCN(C(=O)c2ccco2)CC1 (stereo partly drawn),nt,nt,nt,nt,nt,i,nt,nt,nt
Cc1cccc2cc(-c3nc4ccc(C(=O)O)cc4[nH]3)c(=O)oc12,i,i,i,nt,-3.3,i,nt,nt,nt
C/C(=N/NS(=O)(=O)c1cc(C)ccc1C)c1ccc2c(c1)OCO2,i,i,i,nt,-9.9,i,nt,nt,nt
COCC(=O)Nc1ccc2c(c1)OCC(=O)N2Cc1ccccc1F,i,i,i,nt,-16.2,i,nt,nt,nt
CC1=Nc2ccccc2/C1=C/c1nc(-c2ccc(C)s2)oc1O,i,i,i,-1.03,-36.1,i,nt,nt,nt
COc1cccc(C(=O)NCC(C)(C)SCc2ccc(F)cc2)c1,i,i,i,nt,-6.2,i,i,i,i
O=C(COC(=O)c1ccc[n+]([O-])c1)Nc1ccc([N+](=O)[O-])cc1Cl,nt,nt,nt,nt,nt,i,nt,nt,nt
O=C(Nc1nc(-c2cc3ccccc3oc2=O)cs1)c1ccc(Br)o1,i,-9.93*,i,-0.955,-2.8,i,26.5%*,i,i
COc1ccc(/C=N/N2C(=O)c3ccccc3C2=O)cc1,i,i,i,-0.11,-0.5,i,nt,nt,nt
